# Test results: ChEMBL document CHEMBL1138494, “Human glucagon receptor antagonists with thiazole cores. A novel series with superior pharmacokinetic properties” (J Med Chem, 2009)
# The source made the active and inactive calls. The calls are words filed in the database; no cut-off is given here.
# What was measured:
# [1] = target: T1, Gastric inhibitory polypeptide receptor (Homo sapiens, UniProt P48546); assay: Displacement of [125I]porcine GIP from human recombinant GIPR receptor expressed in BHK cells by scintillation proximity assay; assay type: cell-based
# T1 sequence (P48546 whole entry): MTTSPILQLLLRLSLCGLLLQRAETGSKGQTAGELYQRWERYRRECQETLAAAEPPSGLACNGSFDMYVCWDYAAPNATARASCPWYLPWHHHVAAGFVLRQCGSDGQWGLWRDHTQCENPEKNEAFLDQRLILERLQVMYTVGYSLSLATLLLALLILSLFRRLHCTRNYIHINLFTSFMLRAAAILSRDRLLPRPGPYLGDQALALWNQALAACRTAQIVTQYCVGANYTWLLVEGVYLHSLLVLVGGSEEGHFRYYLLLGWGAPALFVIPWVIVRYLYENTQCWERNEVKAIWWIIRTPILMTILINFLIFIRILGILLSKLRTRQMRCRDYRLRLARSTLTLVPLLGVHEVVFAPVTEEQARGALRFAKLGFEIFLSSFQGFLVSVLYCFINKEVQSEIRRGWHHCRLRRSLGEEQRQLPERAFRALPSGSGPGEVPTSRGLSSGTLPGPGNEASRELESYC
# [2] = target: T2, Glucagon receptor (Homo sapiens, UniProt P47871); assay: Binding affinity to human recombinant glucagon receptor expressed in BHK cells by membrane filter assay; assay type: cell-based
# [3] = target: T1, Gastric inhibitory polypeptide receptor; assay: Binding affinity to human recombinant GIPR expressed in BHK cells by membrane filter assay; assay type: cell-based
# [4] = Cmax in fasted Sprague-Dawley rat at 1.58 mg/kg, iv and 3.16 mg/kg, po; assay type: ADME, organism-based; conditions: in vivo
# Outline: (§1)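 Rats were dosed intravenously and perorally in separate arms, and plasma concentration-time profiles were obtained. Half-life was taken from the iv arm. Clearance, oral bioavailability, Cmax and Tmax were derived from the profiles.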
# [5] = Tmax in fasted Sprague-Dawley rat at 1.58 mg/kg, iv and 3.16 mg/kg, po; assay type: ADME, organism-based; conditions: in vivo
# Outline: (§2)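 Plasma concentration–time profiles were recorded after separate intravenous and peroral dosing at the per-compound doses listed. T_max is reported in min alongside C_max (ng/mL), intravenous half-life and clearance ((mL/min)/kg).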
# [6] = species: Homo sapiens; assay: Selectivity ratio of IC50 for human recombinant glucagon receptor to IC50 for human recombinant GIPR
# Outline: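 Competition binding of compounds to recombinant human glucagon and GIP receptors on BHK cell membranes, run in parallel as a scintillation proximity assay and, for selected compounds, as a membrane filtration assay.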
# [7] = Oral bioavailability in fasted Sprague-Dawley rat at 3.16 mg/kg by HTLC-MS/MS analysis; assay type: ADME, organism-based; conditions: in vivo
# Outline: (§3)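 Separate intravenous and peroral dosing arms per compound, with plasma concentration followed against time. Oral bioavailability (F_po) is reported per compound together with the intravenous half-life and clearance. The dose used for each arm is listed per compound.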
# [8] = Clearance in fasted Sprague-Dawley rat at 1.58 mg/kg, iv and 3.16 mg/kg, po; assay type: ADME, organism-based; conditions: in vivo; outline: as §1
# [9] = Half life in fasted Sprague-Dawley rat plasma at 1.58 mg/kg, iv by HTLC-MS/MS analysis; assay type: ADME, organism-based; set-up: dose 1.58 mg/kg, route intravenous; outline: as §1
# [10] = species: Homo sapiens; assay: Selectivity for human recombinant glucagon receptor over human GLP1R
# [11] = target: T2, Glucagon receptor; assay: Displacement of [125I]porcine glucagon from human recombinant glucagon receptor expressed in BHK cells by scintillation proximity assay; assay type: cell-based
# [12] = system: Hepatocyte; assay: Inhibition of glucagon-stimulated glucose production in rat primary hepatocytes; assay type: functional, cell-based
# [13] = Tmax in fasted Sprague-Dawley rat at 1.1 mg/kg, iv and 2.1 mg/kg, po by HTLC-MS/MS analysis; assay type: ADME, organism-based; conditions: in vivo; outline: as §2
# [14] = system: Hepatocyte; assay: Inhibition of glucagon-stimulated glucose production in human primary hepatocytes preincubated for 10 mins before glucagon addition by NADH-linked hexokinase assay; assay type: functional, cell-based
# Outline: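 Cultured primary human hepatocytes were preincubated with compound for 10 min, then glycogenolysis was induced with 5 nM glucagon for 60 min. Glucose in the medium was measured against basal glycogenolysis. Albumin was present in the assay medium. IC50 was calculated from four experiments, mean ± SEM.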
# [15] = Half life in fasted Sprague-Dawley rat plasma at 1.1 mg/kg, iv by HTLC-MS/MS analysis; assay type: ADME, organism-based; set-up: dose 1.1 mg/kg, route intravenous; outline: as §1
# [16] = Clearance in fasted Sprague-Dawley rat at 1.1 mg/kg, iv and 2.1 mg/kg, po by HTLC-MS/MS analysis; assay type: ADME, organism-based; conditions: in vivo; outline: as §1
# [17] = Cmax in fasted Sprague-Dawley rat at 1.1 mg/kg, iv and 2.1 mg/kg, po by HTLC-MS/MS analysis; assay type: ADME, organism-based; conditions: in vivo; outline: as §1
# [18] = target: Glucagon receptor (Rattus norvegicus, UniProt P30082); assay: Binding affinity to glucagon receptor in rat liver membrane by membrane filter assay; assay type: cell membranes
# [19] = Oral bioavailability in fasted Sprague-Dawley rat at 2.1 mg/kg by HTLC-MS/MS analysis; assay type: ADME, organism-based; conditions: in vivo; outline: as §3
# [20] = target: Glucagon receptor (Mus musculus, UniProt Q61606); assay: Binding affinity to glucagon receptor in mouse liver membrane by membrane filter assay; assay type: cell membranes
# [21] = Binding affinity to glucagon receptor in monkey liver membrane by membrane filter assay; assay type: cell membranes, Macaca mulatta
# [22] = Tmax in fasted Beagle dog at 0.25 mg/kg, iv and 0.5 mg/kg, po; assay type: ADME, organism-based, Canis lupus familiaris; conditions: in vivo; outline: as §2
# [23] = Oral bioavailability in fasted Beagle dog at 0.5 mg/kg; assay type: ADME, organism-based, Canis lupus familiaris; conditions: in vivo; outline: as §3
# [24] = Tmax in fasted Sprague-Dawley rat at 1.49 mg/kg, iv and 3.19 mg/kg, po; assay type: ADME, organism-based; conditions: in vivo; outline: as §2
# [25] = Half life in fasted Beagle dog at 0.25 mg/kg, iv; assay type: ADME, organism-based, Canis lupus familiaris; set-up: dose 0.25 mg/kg, route intravenous; conditions: in vivo
# Outline: (§4)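 Dogs were dosed at 0.25 mg/kg iv and 0.5 mg/kg po, and plasma concentration was followed over time. Half-life came from the iv arm; clearance, Cmax and Tmax were also derived.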
# [26] = Clearance in fasted Beagle dog at 0.25 mg/kg, iv and 0.5 mg/kg, po; assay type: ADME, organism-based, Canis lupus familiaris; conditions: in vivo; outline: as §4
# [27] = Cmax in fasted Beagle dog at 0.25 mg/kg, iv and 0.5 mg/kg, po; assay type: ADME, organism-based, Canis lupus familiaris; conditions: in vivo; outline: as §4
# [28] = Half life in fasted Sprague-Dawley rat plasma at 1.49 mg/kg, iv by HTLC-MS/MS analysis; assay type: ADME, organism-based; set-up: dose 1.49 mg/kg, route intravenous; outline: as §1
# [29] = Oral bioavailability in fasted Sprague-Dawley rat at 3.19 mg/kg by HTLC-MS/MS analysis; assay type: ADME, organism-based; conditions: in vivo; outline: as §3
# [30] = Binding affinity to glucagon receptor in pig liver membrane by membrane filter assay; assay type: cell membranes, Sus scrofa
# [31] = Binding affinity to glucagon receptor in dog liver membrane by membrane filter assay; assay type: cell membranes, Canis lupus familiaris
# [32] = Clearance in fasted Sprague-Dawley rat at 1.49 mg/kg, iv and 3.19 mg/kg, po; assay type: ADME, organism-based; conditions: in vivo; outline: as §1
# [33] = Cmax in fasted Sprague-Dawley rat at 1.49 mg/kg, iv and 3.19 mg/kg, po; assay type: ADME, organism-based; conditions: in vivo; outline: as §1
# [34] = system: Rhesus monkey; assay: Antihyperglycemic activity against glucagon-stimulated glycaemia in iv dosed hyperglucagonaemia/hyperglycaemia monkey model assessed as decrease in plasma glucose level preincubated for 5 mins before glucagon challenge measured after 30 mins; assay type: functional, organism-based; conditions: Macaca mulatta
# Outline: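 Anesthetized monkeys challenged with exogenous glucagon received compound intravenously. Plasma glucose was followed over time to gauge blockade of glucagon-stimulated glycaemia.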
# [35] = Binding affinity to glucagon receptor in rabbit liver membrane by membrane filter assay; assay type: cell membranes, Oryctolagus cuniculus
# [36] = Half life in monkey at 0.3 to 3 mg/kg, iv; assay type: ADME, organism-based, Macaca mulatta; set-up: dose 0.3-3 mg/kg, route intravenous; conditions: rhesus monkey, in vivo
# Outline: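 In the anesthetized glucagon-challenged monkey study, compound was given intravenously. Blood samples were assayed for compound, and plasma concentration-time profiles yielded the half-life.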
# [37] = Cmax in fasted Sprague-Dawley rat at 1.62 mg/kg, iv and 3.04 mg/kg, po; assay type: ADME, organism-based; conditions: in vivo; outline: as §1
# [38] = Clearance in fasted Sprague-Dawley rat at 1.62 mg/kg, iv and 3.04 mg/kg, po by HTLC-MS/MS analysis; assay type: ADME, organism-based; conditions: in vivo; outline: as §1
# [39] = Tmax in fasted Sprague-Dawley rat at 1.62 mg/kg, iv and 3.04 mg/kg, po; assay type: ADME, organism-based; conditions: in vivo; outline: as §2
# [40] = Oral bioavailability in fasted Sprague-Dawley rat at 3.04 mg/kg by HTLC-MS/MS analysis; assay type: ADME, organism-based; conditions: in vivo; outline: as §3
# [41] = Half life in fasted Sprague-Dawley rat plasma at 1.62 mg/kg, iv by HTLC-MS/MS analysis; assay type: ADME, organism-based; set-up: dose 1.62 mg/kg, route intravenous; outline: as §1
# Sequence of Glucagon receptor (Mus musculus, UniProt Q61606) (Q61606 whole entry): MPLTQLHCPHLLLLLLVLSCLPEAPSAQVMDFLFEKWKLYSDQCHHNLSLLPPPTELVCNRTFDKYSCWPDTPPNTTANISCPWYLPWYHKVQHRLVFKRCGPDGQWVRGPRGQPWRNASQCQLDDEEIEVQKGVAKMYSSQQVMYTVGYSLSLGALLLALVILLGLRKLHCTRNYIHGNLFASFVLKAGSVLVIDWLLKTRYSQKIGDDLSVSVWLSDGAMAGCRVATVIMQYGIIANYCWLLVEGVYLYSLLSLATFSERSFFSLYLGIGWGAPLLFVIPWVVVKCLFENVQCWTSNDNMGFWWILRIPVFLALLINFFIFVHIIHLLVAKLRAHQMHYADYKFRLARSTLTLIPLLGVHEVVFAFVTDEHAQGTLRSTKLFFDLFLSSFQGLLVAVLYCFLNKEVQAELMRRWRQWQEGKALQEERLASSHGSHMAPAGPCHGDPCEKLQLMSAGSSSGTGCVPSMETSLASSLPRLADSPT
# T2 sequence (P47871 whole entry): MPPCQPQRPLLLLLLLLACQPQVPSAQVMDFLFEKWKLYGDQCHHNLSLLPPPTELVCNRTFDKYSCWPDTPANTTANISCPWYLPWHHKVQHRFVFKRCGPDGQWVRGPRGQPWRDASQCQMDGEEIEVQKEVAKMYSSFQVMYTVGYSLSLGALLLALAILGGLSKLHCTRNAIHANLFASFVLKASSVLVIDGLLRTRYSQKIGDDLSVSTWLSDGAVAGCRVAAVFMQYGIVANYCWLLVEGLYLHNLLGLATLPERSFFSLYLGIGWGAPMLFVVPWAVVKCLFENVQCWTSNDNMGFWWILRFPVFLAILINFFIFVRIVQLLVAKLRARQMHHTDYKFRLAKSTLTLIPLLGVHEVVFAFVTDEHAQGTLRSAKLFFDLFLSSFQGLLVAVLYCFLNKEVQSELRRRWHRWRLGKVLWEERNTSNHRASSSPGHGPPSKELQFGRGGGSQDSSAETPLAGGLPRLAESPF
# Sequence of Glucagon receptor (Rattus norvegicus, UniProt P30082) (P30082 whole entry): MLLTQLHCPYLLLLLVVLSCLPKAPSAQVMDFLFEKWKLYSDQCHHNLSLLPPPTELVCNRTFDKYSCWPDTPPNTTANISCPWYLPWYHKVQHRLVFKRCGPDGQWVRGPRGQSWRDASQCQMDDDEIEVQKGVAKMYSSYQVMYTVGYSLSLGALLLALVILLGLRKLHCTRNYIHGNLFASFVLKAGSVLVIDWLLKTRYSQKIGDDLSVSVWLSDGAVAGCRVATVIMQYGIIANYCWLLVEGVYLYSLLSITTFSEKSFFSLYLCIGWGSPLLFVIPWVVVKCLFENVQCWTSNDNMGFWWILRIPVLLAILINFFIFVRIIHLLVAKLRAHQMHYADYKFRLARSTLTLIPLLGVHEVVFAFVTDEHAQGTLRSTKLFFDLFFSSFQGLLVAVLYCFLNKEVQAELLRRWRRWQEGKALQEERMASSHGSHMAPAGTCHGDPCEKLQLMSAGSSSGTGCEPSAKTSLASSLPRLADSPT
compound,measurement,setting,value
O=C(O)CCNC(=O)c1ccc(CC(c2ccc(Cl)cc2)c2nc(-c3ccc(C(F)(F)F)cc3)cs2)cc1 (stereo unspecified),IC50,[1],381 nM
same,IC50,[2],38 nM
same,IC50,[3],211 nM
same,Cmax,[4],117 ng/mL
same,Tmax,[5],0.5 h
same,fold change (FC),[6],5
same,bioavailability,[7],52%
same,clearance,[8],28 mL/min/kg
same,half-life,[9],0.4 h
same,fold change (FC),[10],> 50
same,IC50,[11],96 nM
O=C(O)CCNC(=O)c1ccc(CN(c2ccc3c(c2)Cc2ccccc2-3)c2nc(-c3ccc(OC(F)(F)F)cc3)cs2)cc1,IC50,[1],488 nM
same,inhibition,[12],inactive
same,Tmax,[13],5 h
same,IC50,[14],700 nM
same,IC50,[2],59 nM
same,IC50,[3],290 nM
same,half-life,[15],2.47 h
same,fold change (FC),[6],5
same,clearance,[16],5 mL/min/kg
same,Cmax,[17],471 ng/mL
same,IC50,[18],1800 nM
same,bioavailability,[19],12%
same,IC50,[20],218 nM
same,IC50,[21],62 nM
same,fold change (FC),[10],> 50
same,IC50,[11],50 nM
O=C(O)CCNC(=O)c1ccc(CN(c2ccc(OC(F)(F)F)cc2)c2nc(-c3ccc(C(F)(F)F)cc3)cs2)cc1,IC50,[1],833 nM
same,Tmax,[22],1.47 h
same,bioavailability,[23],55%
same,inhibition,[12],inactive
same,Tmax,[24],> 6 h
same,half-life,[25],3.92 h
same,IC50,[14],3600 nM
same,IC50,[2],51 nM
same,clearance,[26],0.78 mL/min/kg
same,Cmax,[27],1000 ng/mL
same,IC50,[3],480 nM
same,half-life,[28],7.57 h
same,fold change (FC),[6],5
same,bioavailability,[29],29%
same,IC50,[30],5300 nM
same,IC50,[31],96 nM
same,IC50,[18],2000 nM
same,clearance,[32],2 mL/min/kg
same,Cmax,[33],638 ng/mL
same,IC50,[20],552 nM
same,IC50,[21],72 nM
same,fold change (FC),[10],> 50
same,IC50,[11],92 nM
O=C(O)CCNC(=O)c1ccc(CN(c2ccc(C(F)(F)F)cc2)c2nc(-c3ccc(Cl)cc3)cs2)cc1,IC50,[1],990 nM
same,Tmax,[22],1.5 h
same,bioavailability,[23],141%
same,Activity,[34],Dose-dependent effect
same,inhibition,[12],inactive
same,IC50,[35],1600 nM
same,half-life,[36],5.23 h
same,half-life,[25],1.73 h
same,Cmax,[37],2100 ng/mL
same,IC50,[14],6700 nM
same,IC50,[2],93 nM
same,clearance,[38],1 mL/min/kg
same,clearance,[26],2.23 mL/min/kg
same,Tmax,[39],1.42 h
same,Cmax,[27],1250 ng/mL
same,IC50,[3],1100 nM
same,bioavailability,[40],58%
same,fold change (FC),[6],5
same,half-life,[41],3.8 h
same,IC50,[30],7000 nM
same,IC50,[31],155 nM
same,IC50,[18],2700 nM
same,IC50,[20],648 nM
same,IC50,[21],114 nM
same,fold change (FC),[10],> 50
same,IC50,[11],92 nM
